# Where no end group is shown, it is not given here.
# Experiment: Tryptophan fluorescence of peptides in phosphate buffer without lipid
# Assay type: physicochemical
# Conditions: no lipid; from fluorescence and CD
# Method in brief: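 7 μM peptide in buffer without liposomes, pH 8 or 4 (adjusted with dilute NaOH/HCl), temperature-controlled. Trp emission 310–450 nm, excitation 295 nm, slits 2–4/2 nm; CD spectra recorded in parallel.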
row,State of the peptide in aqueous solution (solubility / aggregation),Molecule
1,unfolded and monomeric,"CC[C@H](C)[C@H](NC(=O)[C@@H]1CCCN1C(=O)[C@H](CC(N)=O)NC(=O)[C@H](CCC(N)=O)NC(=O)[C@H](CCC(=O)O)NC(=O)[C@H](C)NC(=O)[C@H](C)N)C(=O)N[C@@H](Cc1ccc(O)cc1)C(=O)N[C@@H](Cc1c[nH]c2ccccc12)C(=O)N[C@@H](C)C(=O)N[C@@H](CCCNC(=N)N)C(=O)N[C@@H](Cc1ccc(O)cc1)C(=O)N[C@@H](C)C(=O)N[C@@H](CC(=O)O)C(=O)N[C@@H](Cc1c[nH]c2ccccc12)C(=O)N[C@@H](CC(C)C)C(=O)N[C@@H](Cc1ccccc1)C(=O)N[C@H](C(=O)N[C@H](C(=O)N1CCC[C@H]1C(=O)N[C@@H](CC(C)C)C(=O)N[C@@H](CC(C)C)C(=O)N[C@@H](CC(C)C)C(=O)N[C@@H](CC(C)C)C(=O)N[C@@H](CC(=O)O)C(=O)N[C@@H](CC(C)C)C(=O)N[C@@H](C)C(=O)N[C@@H](CC(C)C)C(=O)N[C@@H](CC(C)C)C(=O)N[C@H](C(=O)N[C@@H](CC(=O)O)C(=O)N[C@@H](C)C(=O)N[C@@H](CC(=O)O)C(=O)N[C@@H](CCC(=O)O)C(=O)NCC(=O)N[C@H](C(=O)O)[C@@H](C)O)C(C)C)[C@@H](C)O)[C@@H](C)O [WT, reference compound]"
2,"probably, more aggregated in solution",AAEQNPIYWARYADWLFTTPLLLLALALLVDADEGT [D25A]
3,remain soluble and monomeric in solution,AAEQNPIYWARYADWLFTTPLLLLELALLVDADEGT [D25E]

# Second part, the molecule before the results:
row,Molecule,State of the peptide in aqueous solution (solubility / aggregation)
1,AAEQNPIYWARYAEWLFTTPLLLLDLALLVDADEGT [D14E],remain soluble and monomeric in solution
2,AAEQNPIYWARYADWLFTDLPLLLLDLLALLVDADEGT [3D],aggregated state of the peptide in solution even at low concentrations

# — publication PMC2862812 (Biochimica et biophysica acta, 2009)
